Experimental data as given in ChEMBL document CHEMBL1130197, “Preparation, characterization, DNA binding, and in vitro cytotoxicity of the enantiomers of the platinum(II) complexes N-methyl-, N-ethyl- and N,N-dimethyl-(R)- and -(S)-3-aminohexahydroazepinedichloroplatinum(II)” (1997).

Tests used:
Format in all cases: functional
[1] = test system: BL13/0; assay: Concentration to inhibit growth of BL13/0 cell lines; settings: Homo sapiens
In short: (§1)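 Human tumor lines grown as monolayers in RPMI 1640 with 10% FCS plus penicillin/streptomycin, at 37 °C under 7.5% CO₂, 5% O₂, 85% N₂. Cells were seeded at 5000 per well and left 24 h, then exposed for 96 h at 37 °C to complexes (saline-dissolved, final 0–200 μM). Viability was read by MTT (570 nm) or SRB (570 nm) against untreated controls, with 4 or 6 replicates. IC50 was taken from dose–response curves.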

[2] = test system: DU-145; assay: Concentration to inhibit growth of DU145 cell lines; settings: Homo sapiens; in short: as §1
[3] = test system: PC-9; assay: Concentration to inhibit growth of PC9 cell lines; settings: Homo sapiens; in short: as §1
[4] = Concentration to inhibit growth of PC9-cisR cell lines; settings: Homo sapiens; PC-9; in short: as §1

| Substance | Mean IC50 [1] | Mean IC50 [2] | Mean IC50 [3] | Mean IC50 [4] |
| --- | --- | --- | --- | --- |
| 8,8-Platinum dichloro-7-ethyl-(6S)-1,7-diazoniabicyclo[4.2.1]nonane | 19 µM | 21.3 µM | 31 µM | 79.7 µM |
| 8,8-Platinumdichloro-7,7-dimethyl-(6R)-1,7-diazoniabicyclo[4.2.1]nonane | 7.7 µM | 7.3 µM | 13.5 µM | 29.3 µM |
| 8,8-Platinumdichloro-7,7-dimethyl-(6S)-1,7-diazoniabicyclo[4.2.1]nonane | 10.2 µM | 11.5 µM | 11.8 µM | 28.7 µM |
| 8,8-Platinumdichloro-7-ethyl-(6R)-1,7-diazoniabicyclo[4.2.1]nonane | 7.4 µM | 9.5 µM | 20 µM | 44 µM |
| 8,8-Platinumdichloro-7-methyl-(6S)-1,7-diazoniabicyclo[4.2.1]nonane | 11.7 µM | 10.1 µM | 13.7 µM | 38.3 µM |
| 8,8-platinumdichloro-(6R)-1,7-diazoniabicyclo[4.2.1]nonane | 1.3 µM | 2.9 µM | 5.9 µM | 16 µM |
| CISPLATIN | 1.9 µM | 1.8 µM | 1.4 µM | 11.7 µM |
